# Measured values taken from ChEMBL document CHEMBL3785041, “Discovery of a Potent Free Fatty Acid 1 Receptor Agonist with Low Lipophilicity, Low Polar Surface Area, and Robust in Vivo Efficacy” (J Med Chem, 2016).
# Activity calls are given as the source filed them. No cut-off for these calls is given here.
# Biological target: T1, Free fatty acid receptor 1 (Homo sapiens, UniProt O14842)
# Experiment: Agonist activity at human FFA1 receptor expressed in human 1321N1 cells measured for 50 intervals of 0.4 secs by calcium mobilization assay
# Assay type: functional, cell-based
# Settings: 1321-n1
# Procedure, shortened: (§1)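 Ca²⁺ read-out at human FFA1. Efficacy is expressed relative to TUG-20 (3-(4-(benzyloxy)phenyl)propanoic acid).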
# T1 sequence (O14842 whole entry): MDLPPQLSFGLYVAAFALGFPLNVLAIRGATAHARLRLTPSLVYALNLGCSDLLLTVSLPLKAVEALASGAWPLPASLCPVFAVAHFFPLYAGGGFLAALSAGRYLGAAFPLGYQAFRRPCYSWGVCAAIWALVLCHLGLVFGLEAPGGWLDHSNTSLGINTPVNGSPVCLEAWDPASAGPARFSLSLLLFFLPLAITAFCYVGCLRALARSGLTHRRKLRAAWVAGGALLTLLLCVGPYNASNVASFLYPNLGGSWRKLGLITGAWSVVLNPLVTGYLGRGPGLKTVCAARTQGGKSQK
row,SMILES,pEC50
1,O=C(O)CCc1ccc(C#CC2(O)CCCCC2)cc1,< 4

# Same assay, conditions: read-out: EC50
row,SMILES,EC50 [µM]
1,CC/C=C\C/C=C\C/C=C\CCCCCCCC(=O)O [LINOLENIC ACID],3
2,C/C=C(/C)C#Cc1ccc(CCC(=O)O)c(F)c1,0.02

# Same assay, conditions: read-out: pEC50 (converted)
row,SMILES,EC50 [µM]
1,C/C=C/C#Cc1ccc(CCC(=O)O)c(F)c1,0.209
2,O=C(O)CCc1ccc(C#CC2CC2)cc1,5.01
3,O=C(O)CCc1ccc(C#CCCc2ccccc2)cc1,1.82
4,C/C=C\C#Cc1ccc(CCC(=O)O)c(F)c1,0.0479
5,C#Cc1ccc(CCC(=O)O)cc1,> 100
6,O=C(O)CCc1ccc(C#CC2=CCCCC2)cc1,0.2
7,CCCCCCCC#Cc1ccc(CCC(=O)O)cc1,1.45
8,CC(C)=C(C)C#Cc1ccc(CCC(=O)O)cc1,0.0832
9,C=C(C)C#Cc1ccc(CCC(=O)O)cc1,0.417
10,O=C(O)CCc1ccc(C#CCc2ccccc2)cc1,0.389
11,O=C(O)CCc1ccc(C#CC2CCCC2)cc1,0.49
12,O=C(O)CCc1ccc(C#CC2CCCCC2)cc1,0.513

# Biological target: T1, Free fatty acid receptor 1
# Experiment: Agonist activity at human FFA1 receptor expressed in human 1321N1 cells measured for 50 intervals of 0.4 secs by calcium mobilization assay relative to TUG-20
# Assay type: functional, cell-based
# Settings: not given
# Procedure, shortened: as §1
row,SMILES,Efficacy [%]
1,C/C=C/C#Cc1ccc(CCC(=O)O)c(F)c1,97
2,O=C(O)CCc1ccc(C#CC2CC2)cc1,128
3,O=C(O)CCc1ccc(C#CCCc2ccccc2)cc1,128
4,C/C=C\C#Cc1ccc(CCC(=O)O)c(F)c1,91
5,O=C(O)CCc1ccc(C#CC2=CCCCC2)cc1,100
6,C/C=C(/C)C#Cc1ccc(CCC(=O)O)c(F)c1,103
7,C=C(C)C#Cc1ccc(CCC(=O)O)c(F)c1,106
8,CCCCCCCC#Cc1ccc(CCC(=O)O)cc1,84
9,CC(C)=C(C)C#Cc1ccc(CCC(=O)O)cc1,105
10,C=C(C)C#Cc1ccc(CCC(=O)O)cc1,108
11,C/C=C(\C)C#Cc1ccc(CCC(=O)O)c(F)c1,97
12,O=C(O)CCc1ccc(C#CCc2ccccc2)cc1,103
13,C/C(C#Cc1ccc(CCC(=O)O)c(F)c1)=C/CO,105
14,O=C(O)CCc1ccc(C#CC2CCCC2)cc1,94
15,O=C(O)CCc1ccc(C#CC2CCCCC2)cc1,98

# Tested on: not listed separately
# Experiment: Drug metabolism in human liver microsomes assessed as cytochrome P450-mediated compound oxidation by measuring drug recovery after 1 hr by HPLC analysis
# Assay type: ADME
# Settings: read-out: Drug recovery
row,SMILES,remaining at 1 h [%]
1,C/C=C(/C)C#Cc1ccc(CCC(=O)O)c(F)c1,38
2,COc1ccc(CCN(C)CCCC(C#N)(c2ccc(OC)c(OC)c2)C(C)C)cc1OC (centres undefined),23

# Tested on: not listed separately
# Experiment: Chemical stability in fasted state simulated gastric fluid assessed as drug recovery at 37 degC after 2 hrs
# Assay type: physicochemical
# Settings: read-out: Drug recovery
row,SMILES,remaining at 2 h [%]
1,C/C=C(/C)C#Cc1ccc(CCC(=O)O)c(F)c1,84

# Biological target: T2, Free fatty acid receptor 4 (Homo sapiens, UniProt Q5NUL3)
# T2 sequence (Q5NUL3 whole entry): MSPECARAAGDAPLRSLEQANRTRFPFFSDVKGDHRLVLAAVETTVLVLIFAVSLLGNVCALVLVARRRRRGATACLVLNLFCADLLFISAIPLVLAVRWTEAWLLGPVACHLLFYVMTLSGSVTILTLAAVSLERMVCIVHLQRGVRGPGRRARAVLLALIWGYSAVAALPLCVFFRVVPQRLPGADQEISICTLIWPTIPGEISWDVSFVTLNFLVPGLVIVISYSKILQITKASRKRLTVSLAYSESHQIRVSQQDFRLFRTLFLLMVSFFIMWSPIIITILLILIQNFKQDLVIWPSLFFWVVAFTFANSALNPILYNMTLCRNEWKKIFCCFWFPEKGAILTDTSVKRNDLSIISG
# Experiment: Agonist activity at human C-terminal YFP-tagged FFA4 receptor expressed in HEK293 cells incubated for 5 mins by BRET based beta-arrestin 2 recruitment assay
# Assay type: cell-based
# Settings: not given
# Procedure, shortened: (§2)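 Human FFA4 counter-screen using a β-arrestin mobilization read-out. Efficacy is expressed relative to a reference alkyne FFA1 agonist tested at 10 μM.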
row,SMILES,EC50 [µM]
1,C/C=C/C#Cc1ccc(CCC(=O)O)c(F)c1,34.7
2,O=C(O)CCc1ccc(C#CC2CC2)cc1,> 100
3,O=C(O)CCc1ccc(C#CCCc2ccccc2)cc1,4.79
4,C/C=C\C#Cc1ccc(CCC(=O)O)c(F)c1,17.8
5,C#Cc1ccc(CCC(=O)O)cc1,> 100
6,O=C(O)CCc1ccc(C#CC2=CCCCC2)cc1,> 100
7,C/C=C(/C)C#Cc1ccc(CCC(=O)O)c(F)c1,20
8,C=C(C)C#Cc1ccc(CCC(=O)O)c(F)c1,> 100
9,CCCCCCCC#Cc1ccc(CCC(=O)O)cc1,4.07
10,CC(C)=C(C)C#Cc1ccc(CCC(=O)O)cc1,7.59
11,O=C(O)CCc1ccc(C#CC2(O)CCCCC2)cc1,> 100
12,C=C(C)C#Cc1ccc(CCC(=O)O)cc1,> 100
13,C/C=C(\C)C#Cc1ccc(CCC(=O)O)c(F)c1,26.3
14,O=C(O)CCc1ccc(C#CCc2ccccc2)cc1,10.5
15,C/C(C#Cc1ccc(CCC(=O)O)c(F)c1)=C/CO,> 100
16,O=C(O)CCc1ccc(C#CC2CCCC2)cc1,33.9
17,O=C(O)CCc1ccc(C#CC2CCCCC2)cc1,9.55

# Biological target: T3, Free fatty acid receptor 4 (Homo sapiens) (UniProt Q5NUL3)
# T3 sequence (whole entry): T2 sequence (Q5NUL3 whole entry)
# Experiment: Agonist activity at human C-terminal YFP-tagged FFA4 receptor expressed in HEK293 cells incubated for 5 mins by BRET based beta-arrestin 2 recruitment assay relative to TUG-424
# Assay type: cell-based
# Settings: not given
# Procedure, shortened: as §2
row,SMILES,Efficacy [%]
1,C/C=C/C#Cc1ccc(CCC(=O)O)c(F)c1,38
2,O=C(O)CCc1ccc(C#CCCc2ccccc2)cc1,102
3,C/C=C\C#Cc1ccc(CCC(=O)O)c(F)c1,49
4,C/C=C(/C)C#Cc1ccc(CCC(=O)O)c(F)c1,101
5,CCCCCCCC#Cc1ccc(CCC(=O)O)cc1,102
6,CC(C)=C(C)C#Cc1ccc(CCC(=O)O)cc1,102
7,C/C=C(\C)C#Cc1ccc(CCC(=O)O)c(F)c1,89
8,O=C(O)CCc1ccc(C#CCc2ccccc2)cc1,113
9,O=C(O)CCc1ccc(C#CC2CCCC2)cc1,105
10,O=C(O)CCc1ccc(C#CC2CCCCC2)cc1,118

# Tested on: not listed separately
# Experiment: Lipophilicity, log D of compound at pH 7.4
# Assay type: physicochemical
# Settings: buffer
row,SMILES,logD
1,C/C=C(/C)C#Cc1ccc(CCC(=O)O)c(F)c1,1.79

# Tested on: not listed separately
# Experiment: Aqueous kinetic solubility in phosphate buffered saline at 200 uM by turbidimetric assay
# Assay type: physicochemical
# Settings: read-out: Kinetic_solubility
row,SMILES,solubility kinetic at 200 µM [µM]
1,C/C=C(/C)C#Cc1ccc(CCC(=O)O)c(F)c1,191

# Tested on: not listed separately
# Experiment: Chemical stability in 0.1 M phosphate buffered saline assessed as drug recovery at 37 degC after 24 hrs
# Assay type: physicochemical
# Settings: read-out: Drug recovery
row,SMILES,remaining at 24 h [%]
1,C/C=C(/C)C#Cc1ccc(CCC(=O)O)c(F)c1,100

# Tested on: not listed separately
# Experiment: Chemical stability in fed state simulated intestinal fluid assessed as drug recovery at 37 degC after 2 hrs
# Assay type: physicochemical
# Settings: read-out: Drug recovery
row,SMILES,remaining at 2 h [%]
1,C/C=C(/C)C#Cc1ccc(CCC(=O)O)c(F)c1,95

# Tested on: not listed separately
# Experiment: Chemical stability in fasted state simulated intestinal fluid assessed as drug recovery at 37 degC after 2 hrs
# Assay type: physicochemical
# Settings: read-out: Drug recovery
row,SMILES,remaining at 2 h [%]
1,C/C=C(/C)C#Cc1ccc(CCC(=O)O)c(F)c1,100

# Tested on: not listed separately
# Experiment: Cmax in C57BL/6 mouse plasma at 10 mg/kg, po
# Assay type: ADME, organism-based
# Design: dose 10 mg/kg, route oral
# Settings: not given
row,SMILES,Cmax [µM]
1,C/C=C(/C)C#Cc1ccc(CCC(=O)O)c(F)c1,44.7

# Tested on: not listed separately
# Experiment: Tmax in C57BL/6 mouse plasma at 10 mg/kg, po
# Assay type: ADME, organism-based
# Settings: not given
row,SMILES,Tmax [min]
1,C/C=C(/C)C#Cc1ccc(CCC(=O)O)c(F)c1,15

# Tested on: not listed separately
# Experiment: Half life in C57BL/6 mouse plasma at 10 mg/kg, po
# Assay type: ADME, organism-based
# Settings: not given
row,SMILES,half-life [min]
1,C/C=C(/C)C#Cc1ccc(CCC(=O)O)c(F)c1,99

# Tested on: not listed separately
# Experiment: AUC (0 to infinity) in C57BL/6 mouse plasma at 10 mg/kg, po
# Assay type: ADME, organism-based
# Design: dose 10 mg/kg, route oral, time infinity
# Settings: not given
row,SMILES,AUC(0-inf) [µM·h]
1,C/C=C(/C)C#Cc1ccc(CCC(=O)O)c(F)c1,138

# Tested on: Mus musculus
# Experiment: Clearance in C57BL/6 mouse plasma at 10 mg/kg, po
# Assay type: ADME, organism-based
# Settings: in vivo
row,SMILES,clearance [mL/min/kg]
1,C/C=C(/C)C#Cc1ccc(CCC(=O)O)c(F)c1,0.49

# Tested on: Mus musculus
# Experiment: Antidiabetic activity in C57BL/6 mouse assessed as reduction in plasma glucose level at 10 mg/kg administered 15 mins through oral gavage prior to glucose challenge measured after 30 to 120 mins by OGTT
# Assay type: functional, organism-based
# Settings: not given
row,SMILES,Activity
1,C/C=C(/C)C#Cc1ccc(CCC(=O)O)c(F)c1,Active

# Tested on: Mus musculus
# Experiment: Antidiabetic activity in C57BL/6 mouse assessed as increase in plasma insulin level at 10 mg/kg administered 15 mins through oral gavage prior to glucose challenge measured after 30 mins by ELISA
# Assay type: functional, organism-based
# Settings: not given
row,SMILES,Activity
1,C/C=C(/C)C#Cc1ccc(CCC(=O)O)c(F)c1,Active

# Biological target: T1, Free fatty acid receptor 1
# Experiment: Potency index, ratio of alpha-linolenic acid EC50 to compound EC50 for human FFA1 receptor expressed in human 1321N1 cells
# Assay type: cell-based
# Settings: not given
row,SMILES,Ratio EC50
1,C/C=C(/C)C#Cc1ccc(CCC(=O)O)c(F)c1,100

# Tested on: not listed separately
# Experiment: Ratio of Cmax in C57BL/6 mouse plasma to EC50 for human FFA1 receptor expressed in human 1321N1 cells
# Settings: not given
row,SMILES,Ratio
1,C/C=C(/C)C#Cc1ccc(CCC(=O)O)c(F)c1,>1000
